ChEMBL document CHEMBL1152292, “Biarylpyrazolyl oxadiazole as potent, selective, orally bioavailable cannabinoid-1 receptor antagonists for the treatment of obesity” (J Med Chem, 2008)

Tests used:
Cannabinoid receptor 1 = Cannabinoid receptor 1 (Rattus norvegicus, UniProt P20272); experiment: Displacement of [3H]CP-55940 from CB1 receptor in Sprague-Dawley rat cerebellum by liquid scintillation spectrometry
In short: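 Cerebella from male rats (200-300 g) homogenized in TME buffer (50 mM Tris-HCl, 1 mM EDTA, 3 mM MgCl2, pH 7.4), centrifuged 48000g 30 min at 4 °C. About 10 µg membrane incubated with radioligand and varied test concentrations in TME plus 0.5% fatty-acid-free BSA, 1 h at 30 °C. Filtered through PEI-soaked GF/B filters. […] IC50 by nonlinear regression, triplicates, three independent experiments.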

Cannabinoid receptor 2 = Cannabinoid receptor 2 (Homo sapiens, UniProt P34972); experiment: Displacement of [3H]WIN-55212-2 from human CB2 receptor expressed in CHOK1 cells by liquid scintillation spectrometry; assay type: cell-based, CHO-K1
In short: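 Membranes from CHO K-1 cells transfected with human CB2, prepared as for cerebellum. About 10 µg membrane incubated with radioligand and varied test concentrations in TME buffer plus 0.5% fatty-acid-free BSA, 1 h at 30 °C. Filtered through PEI-soaked GF/B filters. Nonspecific binding defined with 1 µM WIN55,212-2. IC50 by nonlinear regression, triplicates, three independent experiments.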

[1] = Selectivity ratio of IC50 for human CB2 receptor to IC50 for Sprague-Dawley rat CB1 receptor
In short: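 Ratio of CB2 IC50 to CB1 IC50. Both come from radioligand competition on membranes incubated 1 h at 30 °C in TME/0.5% BSA: rat cerebellar membranes for CB1, human CB2-transfected CHO K-1 membranes for CB2. IC50 by nonlinear regression from three independent triplicate experiments.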

Mus musculus = experiment: Reduction in body weight in diet-induced obese C57BL/6J mouse model at 10 mg/kg, po after 14 days; assay type: functional; parameters: scale not given: the % may be the effect or the level left
In short: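 Male C57BL/6J DIO mice over 38 g, singly housed on a 12 h/12 h light/dark cycle with free access to food and water, habituated at least 7 days, tested during the light period. Compound dissolved fresh daily in deionized water with 10% DMSO, given orally at 10 mL/kg daily for 14 days. Vehicle controls n=5, treated groups n=6. Body weight recorded daily.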

Cannabinoid receptor 1, sequence (P20272 whole entry): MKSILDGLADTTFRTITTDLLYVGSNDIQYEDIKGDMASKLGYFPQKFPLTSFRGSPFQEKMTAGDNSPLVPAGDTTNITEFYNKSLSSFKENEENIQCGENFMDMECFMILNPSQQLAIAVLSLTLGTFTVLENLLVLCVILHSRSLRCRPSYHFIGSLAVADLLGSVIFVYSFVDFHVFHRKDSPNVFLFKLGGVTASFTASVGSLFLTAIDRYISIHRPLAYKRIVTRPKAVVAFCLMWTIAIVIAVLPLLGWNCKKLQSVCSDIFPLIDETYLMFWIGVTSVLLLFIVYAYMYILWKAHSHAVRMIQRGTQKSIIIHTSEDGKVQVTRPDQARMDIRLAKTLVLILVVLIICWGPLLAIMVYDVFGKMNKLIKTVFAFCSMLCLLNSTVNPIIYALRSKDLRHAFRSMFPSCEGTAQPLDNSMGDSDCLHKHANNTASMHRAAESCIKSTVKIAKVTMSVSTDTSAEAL
Cannabinoid receptor 2, sequence (P34972 whole entry): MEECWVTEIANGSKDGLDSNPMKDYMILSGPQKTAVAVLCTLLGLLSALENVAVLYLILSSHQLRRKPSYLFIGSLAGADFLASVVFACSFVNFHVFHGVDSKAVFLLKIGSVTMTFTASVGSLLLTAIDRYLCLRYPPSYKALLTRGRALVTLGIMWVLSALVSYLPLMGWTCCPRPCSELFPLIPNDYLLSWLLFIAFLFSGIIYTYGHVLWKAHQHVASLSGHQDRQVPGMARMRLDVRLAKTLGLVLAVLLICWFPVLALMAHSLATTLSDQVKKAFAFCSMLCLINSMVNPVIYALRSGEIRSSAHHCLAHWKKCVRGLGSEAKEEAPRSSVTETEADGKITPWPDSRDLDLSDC

Row | SMILES | IC50 (Cannabinoid receptor 1) | IC50 (Cannabinoid receptor 2) | Ratio IC50 [1] | Activity (Mus musculus)
1 | CC(C)(C)c1nnc(-c2nn(-c3ccc(Cl)cc3Cl)c(-c3ccc(Cl)cc3)c2C2CC2)o1 | 30.3 nM | 3320 nM | 110 | –
2 | Cc1c(-c2nnc(C(C)(C)c3ccc(Cl)cc3)o2)nn(-c2ccc(Cl)cc2Cl)c1-c1ccc(Cl)cc1 | 4.78 nM | – | – | –
3 | CC(C)(C)c1nnc(-c2nn(-c3ccc(Cl)cc3Cl)c(-c3ccc(Cl)cc3)c2COc2ccccn2)o1 | – | 2040 nM | 84 | –
4 | C=C(C)c1c(-c2nnc(C(C)(C)C)o2)nn(-c2ccc(Cl)cc2Cl)c1-c1ccc(Cl)cc1 | – | 1730 nM | 358 | –
5 | Cc1c(-c2nnc(Cc3ccccn3)o2)nn(-c2ccc(Cl)cc2Cl)c1-c1ccc(Cl)cc1 | 51.9 nM | – | – | –
6 | Cc1ccc(C2(c3nnc(-c4nn(-c5ccc(Cl)cc5Cl)c(-c5ccc(Cl)cc5)c4Cn4cncn4)o3)CC2)cc1 | 1.09 nM | 1240 nM | 1140 | –
7 | CC(C)(C)c1nnc(-c2nn(-c3ccc(Cl)cc3Cl)c(-c3ccc(Cl)cc3)c2Cn2cncn2)o1 | – | 804 nM | 341 | –
8 | CC(C)(C)c1nnc(-c2nn(-c3ccc(Cl)cc3Cl)c(-c3ccc(Cl)cc3)c2CF)o1 | – | 1120 nM | 76 | –
9 | CC(C)(C)c1nnc(-c2nn(-c3ccc(Cl)cc3Cl)c(-c3ccc(Cl)cc3)c2Cn2cccn2)o1 | – | 979 nM | 48 | –
10 | CCCc1c(-c2nnc(C(C)(C)C)o2)nn(-c2ccc(Cl)cc2Cl)c1-c1ccc(Cl)cc1 | 33.5 nM | > 10000 nM | > 299 | –
11 | Clc1ccc(-c2c(Cn3cncn3)c(-c3nnc(C4(c5ccccc5)CC4)o3)nn2-c2ccc(Cl)cc2Cl)cc1 | – | 1130 nM | – | –
12 | CCCCCc1nnc(-c2nn(-c3ccc(Cl)cc3Cl)c(-c3ccc(Cl)cc3)c2C)o1 | 71.8 nM | – | – | –
13 | CC(O)c1c(-c2nnc(C(C)(C)C)o2)nn(-c2ccc(Cl)cc2Cl)c1-c1ccc(Cl)cc1 (configuration not stated) | – | 1890 nM | 187 | –
14 | CCCCC(C)c1nnc(-c2nn(-c3ccc(Cl)cc3Cl)c(-c3ccc(Cl)cc3)c2C)o1 (configuration not stated) | 15.1 nM | – | – | –
15 | Cc1c(-c2nnc(C3CCCCCC3)o2)nn(-c2ccc(Cl)cc2Cl)c1-c1ccc(Cl)cc1 | 26.5 nM | – | – | –
16 | CCCc1nnc(-c2nn(-c3ccc(Cl)cc3Cl)c(-c3ccc(Cl)cc3)c2C)o1 | 160 nM | – | – | –
17 | CC(C)(C)c1nnc(-c2nn(-c3ccc(Cl)cc3Cl)c(-c3ccc(Cl)cc3)c2C(=O)O)o1 | > 10000 nM | – | – | –

Row | SMILES | IC50 (Cannabinoid receptor 1) | IC50 (Cannabinoid receptor 2) | Ratio IC50 [1] | Activity (Mus musculus)
18 | CC(C)(C)c1nnc(-c2nn(-c3ccc(Cl)cc3Cl)c(-c3ccc(Br)cc3)c2Cn2cncn2)o1 | – | 513 nM | 187 | –
19 | CCCCc1nnc(-c2nn(-c3ccc(Cl)cc3Cl)c(-c3ccc(Cl)cc3)c2C)o1 | 35 nM | – | – | –
20 | Cc1c(-c2nnc(Cc3ccccc3)o2)nn(-c2ccc(Cl)cc2Cl)c1-c1ccc(Cl)cc1 | 19.2 nM | – | – | –
21 | CCCCC(C)(C)c1nnc(-c2nn(-c3ccc(Cl)cc3Cl)c(-c3ccc(Cl)cc3)c2C)o1 | 14.7 nM | – | – | –
22 | Cc1c(-c2nnc(C3CCCCC3)o2)nn(-c2ccc(Cl)cc2Cl)c1-c1ccc(Cl)cc1 | 12 nM | – | – | –
23 | C=Cc1c(-c2nnc(C(C)(C)C)o2)nn(-c2ccc(Cl)cc2Cl)c1-c1ccc(Cl)cc1 | – | 1050 nM | 62 | –
24 | CC(C)(C)c1nnc(-c2nn(-c3ccc(Cl)cc3Cl)c(-c3ccc(Cl)cc3)c2Cn2ccnn2)o1 | – | 1120 nM | 88 | –
25 | Cc1c(-c2nnc(C(C)(C)C)o2)nn(-c2ccc(Cl)cc2Cl)c1-c1ccc(Cl)cc1 | 7.59 nM | 1410 nM | 186 | –
26 | CC(C)c1c(-c2nnc(C(C)(C)C)o2)nn(-c2ccc(Cl)cc2Cl)c1-c1ccc(Cl)cc1 | 18 nM | 2820 nM | 157 | –
27 | CCC(C)c1nnc(-c2nn(-c3ccc(Cl)cc3Cl)c(-c3ccc(Cl)cc3)c2C)o1 (configuration not stated) | 10.4 nM | – | – | –
28 | FC(F)(F)C1(c2nnc(-c3nn(-c4ccc(Cl)cc4Cl)c(-c4ccc(Br)cc4)c3Cn3cncn3)o2)CC1 | 0.93 nM | 948 nM | 1020 | 29.3%
29 | CC(C)(C)c1nnc(-c2nn(-c3ccc(Cl)cc3Cl)c(-c3ccc(Cl)cc3)c2COc2ccccc2)o1 | – | 5910 nM | 204 | –
30 | Clc1ccc(-c2c(Cn3cncn3)c(-c3nnc(C4(c5ccc(Cl)cc5)CC4)o3)nn2-c2ccc(Cl)cc2Cl)cc1 | – | 1480 nM | 670 | –
31 | Cc1c(-c2nnc(C3(C(F)(F)F)CC3)o2)nn(-c2ccc(Cl)cc2Cl)c1-c1ccc(Cl)cc1 | – | – | – | 22.8%
32 | FC(F)(F)C1(c2nnc(-c3nn(-c4ccc(Cl)cc4Cl)c(-c4ccc(Cl)cc4)c3Cn3cncn3)o2)CC1 | 1.51 nM | 1750 nM | 1160 | 29.5%
33 | CCC(CC)c1nnc(-c2nn(-c3ccc(Cl)cc3Cl)c(-c3ccc(Cl)cc3)c2C)o1 | 31.7 nM | – | – | –

Second part, led by results:

Row | IC50 (Cannabinoid receptor 1) | IC50 (Cannabinoid receptor 2) | Ratio IC50 [1] | SMILES | Activity (Mus musculus)
34 | 25 nM | – | – | Cc1c(-c2nnc(C(C)C)o2)nn(-c2ccc(Cl)cc2Cl)c1-c1ccc(Cl)cc1 | –
35 | 0.96 nM | 242 nM | 252 | Clc1ccc(-n2nc(-c3nnc(C4(c5ccccc5)CC4)o3)c(Cn3cncn3)c2-c2ccc(Br)cc2)c(Cl)c1 | –
36 | – | 736 nM | 96 | CC(C)(C)c1nnc(-c2nn(-c3ccc(Cl)cc3Cl)c(-c3ccc(Cl)cc3)c2Cn2cnnn2)o1 | –
37 | 10.4 nM | – | – | CCC(C)(C)c1nnc(-c2nn(-c3ccc(Cl)cc3Cl)c(-c3ccc(Cl)cc3)c2C)o1 | –
38 | 2.81 nM | 407 nM | 145 | CC1(c2nnc(-c3nn(-c4ccc(Cl)cc4Cl)c(-c4ccc(Br)cc4)c3Cn3cncn3)o2)CC1 | –
39 | 13.1 nM | – | – | Cc1c(-c2nnc(C3CCC3)o2)nn(-c2ccc(Cl)cc2Cl)c1-c1ccc(Cl)cc1 | –
40 | 9 nM | > 10000 nM | > 1110 | COC(=O)NC(C)c1c(-c2nnc(C(C)(C)C)o2)nn(-c2ccc(Cl)cc2Cl)c1-c1ccc(Cl)cc1 (configuration not stated) | –
41 | 10.9 nM | – | – | Cc1c(-c2nnc(C(C)c3ccccc3)o2)nn(-c2ccc(Cl)cc2Cl)c1-c1ccc(Cl)cc1 (configuration not stated) | –
42 | 3.37 nM | 680 nM | 202 | CC(C)(C)c1nnc(-c2nn(-c3ccc(Cl)cc3Cl)c(-c3ccc(Cl)cc3)c2Cn2ncnn2)o1 | –
43 | – | 375 nM | 24 | COCc1c(-c2nnc(C(C)(C)C)o2)nn(-c2ccc(Cl)cc2Cl)c1-c1ccc(Cl)cc1 | –
44 | – | 924 nM | 66 | CC(F)c1c(-c2nnc(C(C)(C)C)o2)nn(-c2ccc(Cl)cc2Cl)c1-c1ccc(Cl)cc1 (configuration not stated) | –
45 | 1.34 nM | 579 nM | 432 | Cc1ccc(C2(c3nnc(-c4nn(-c5ccc(Cl)cc5Cl)c(-c5ccc(Br)cc5)c4Cn4cncn4)o3)CC2)cc1 | –
46 | 1.98 nM | 954 nM | 482 | CC1(c2nnc(-c3nn(-c4ccc(Cl)cc4Cl)c(-c4ccc(Cl)cc4)c3Cn3cncn3)o2)CC1 | –
47 | 0.86 nM | – | – | C[C@H](NC(=O)C(C)(C)Oc1ccc(C(F)(F)F)cn1)[C@@H](Cc1ccc(Cl)cc1)c1cccc(C#N)c1 [TARANABANT] | –
48 | – | 1300 nM | 58 | CC(=O)OCc1c(-c2nnc(C(C)(C)C)o2)nn(-c2ccc(Cl)cc2Cl)c1-c1ccc(Cl)cc1 | –
49 | 14.6 nM | 1810 nM | 124 | CC(C)(C)c1nnc(-c2nn(-c3ccc(Cl)cc3Cl)c(-c3ccc(Cl)cc3)c2CO)o1 | –
50 | 0.57 nM | 1050 nM | 1840 | Clc1ccc(C2(c3nnc(-c4nn(-c5ccc(Cl)cc5Cl)c(-c5ccc(Br)cc5)c4Cn4cncn4)o3)CC2)cc1 | –
51 | – | 1670 nM | 107 | COC(=O)NCc1c(-c2nnc(C(C)(C)C)o2)nn(-c2ccc(Cl)cc2Cl)c1-c1ccc(Cl)cc1 | –
52 | 281 nM | – | – | Cc1c(-c2nnc(-c3ccccc3)o2)nn(-c2ccc(Cl)cc2Cl)c1-c1ccc(Cl)cc1 | –
53 | – | 376 nM | 20 | CC(C)(C)c1nnc(-c2nn(-c3ccc(Cl)cc3Cl)c(-c3ccc(Cl)cc3)c2Cn2ccnc2)o1 | –
54 | – | 539 nM | 88 | CC(C)(C)c1nnc(-c2nn(-c3ccc(Cl)cc3Cl)c(-c3ccc(Cl)cc3)c2CC#N)o1 | –
55 | 6.57 nM | 2330 nM | 355 | CCc1c(-c2nnc(C(C)(C)C)o2)nn(-c2ccc(Cl)cc2Cl)c1-c1ccc(Cl)cc1 | –
56 | – | 1480 nM | 71 | CC(=O)SCc1c(-c2nnc(C(C)(C)C)o2)nn(-c2ccc(Cl)cc2Cl)c1-c1ccc(Cl)cc1 | –
57 | – | 1670 nM | 74 | CC(C)(C)c1nnc(-c2nn(-c3ccc(Cl)cc3Cl)c(-c3ccc(Cl)cc3)c2C(C)(C)O)o1 | –
58 | 8.42 nM | – | – | Cc1c(-c2nnc(C(C)(C)c3ccccc3)o2)nn(-c2ccc(Cl)cc2Cl)c1-c1ccc(Cl)cc1 | –
